Activity calls are given as the source filed them. The calls are words filed in the database; no cut-off is given here.
Tests used:
[1] = Induction of Zinc-dependent p53 R175H mutant refolding by assessing wild type conformation
Method in brief: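 Cells grown on coverslips and treated, fixed in 4% paraformaldehyde 10 min, permeabilized in 0.5% Triton X-100 5 min. Stained overnight with conformation-specific antibodies PAB1620 (1:50, wild-type fold) and PAB240 (1:400, misfolded/unfolded), then goat anti-mouse IgG secondary for 40 min.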

TOV112D [2] = assay: Growth inhibition of human TOV112D cells harbouring p53 R175H mutant incubated for 3 days by MTS assay; assay type: functional, cell-based; conditions: 72 h
[3] = Binding affinity to Zn(II)+ incubated for 60 mins using FluoZin-3 by fuorescence assay
[4] = Ratio of EC50 for test compound to EC50 for ZMC1 for growth inhibition of human TOV-112D cells harbouring p53 R175H mutant incubated for 3 days by MTS assay; assay type: functional, TOV112D; conditions: time 3 day
NCI-H1299 [5] = assay: Induction of ROS production in human H1299 cells at 0.75 uM incubated for 24 hrs by CellRox green based fluorescence flow cytometry relative to ZMC1; assay type: functional
[6] = Growth inhibition of human TOV112D cells harbouring p53 R175H mutant incubated for 3 days combination with etoposide by MTS assay; assay type: functional, cell-based; conditions: TOV-112D, 72 h
Method in brief: (§1)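 5000 cells per well seeded to reach 50% confluence the next day, then given serial dilutions of compound; line 1 cells also received 5 Gy γ-irradiation, line 2 cells also received etoposide (level not stated). Growth read by MTS or Calcein AM after 3 days (72 h). EC50 taken from dilution curve; three independent experiments, each in triplicate, Student's t test.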

hERG (KCNH2) = hERG (KCNH2) (Homo sapiens, UniProt Q12809); assay: Displacement of [3H]-dofetilide from human recombinant ERG at 10 uM relative to control; conditions: probe [3H]-dofetilide
hERG (KCNH2), sequence (Q12809 whole entry): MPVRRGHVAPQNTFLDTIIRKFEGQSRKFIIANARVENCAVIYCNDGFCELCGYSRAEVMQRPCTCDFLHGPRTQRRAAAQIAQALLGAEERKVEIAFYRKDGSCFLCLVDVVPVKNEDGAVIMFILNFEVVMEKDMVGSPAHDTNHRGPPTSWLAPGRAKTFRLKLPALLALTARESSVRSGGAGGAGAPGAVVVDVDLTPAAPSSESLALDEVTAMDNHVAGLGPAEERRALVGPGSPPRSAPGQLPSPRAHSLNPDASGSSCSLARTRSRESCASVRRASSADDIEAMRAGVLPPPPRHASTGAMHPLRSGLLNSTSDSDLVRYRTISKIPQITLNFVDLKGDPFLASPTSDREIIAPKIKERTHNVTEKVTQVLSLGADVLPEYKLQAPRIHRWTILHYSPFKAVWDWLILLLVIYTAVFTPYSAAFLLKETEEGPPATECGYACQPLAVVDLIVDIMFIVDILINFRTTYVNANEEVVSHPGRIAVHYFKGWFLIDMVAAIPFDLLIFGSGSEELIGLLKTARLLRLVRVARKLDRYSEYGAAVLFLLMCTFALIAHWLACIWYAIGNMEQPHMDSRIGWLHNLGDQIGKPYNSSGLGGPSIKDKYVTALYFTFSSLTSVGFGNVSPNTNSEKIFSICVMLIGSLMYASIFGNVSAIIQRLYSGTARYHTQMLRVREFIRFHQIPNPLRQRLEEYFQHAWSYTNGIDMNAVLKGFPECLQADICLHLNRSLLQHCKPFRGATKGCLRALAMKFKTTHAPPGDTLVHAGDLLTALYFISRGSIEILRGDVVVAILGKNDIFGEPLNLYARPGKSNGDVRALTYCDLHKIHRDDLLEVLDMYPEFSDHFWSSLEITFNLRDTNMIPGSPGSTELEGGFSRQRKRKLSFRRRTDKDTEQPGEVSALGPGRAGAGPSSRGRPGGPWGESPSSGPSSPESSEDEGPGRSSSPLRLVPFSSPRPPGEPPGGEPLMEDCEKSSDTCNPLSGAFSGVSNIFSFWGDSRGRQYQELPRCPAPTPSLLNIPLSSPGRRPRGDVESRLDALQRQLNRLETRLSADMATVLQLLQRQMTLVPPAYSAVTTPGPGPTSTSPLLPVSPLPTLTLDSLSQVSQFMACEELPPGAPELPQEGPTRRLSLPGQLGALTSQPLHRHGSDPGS

[7] = Binding affinity to Cu(II)+ using CuSO4
[8] = Stability in simulated gastric fluid assessed as parent compound remaining measured after 6 hrs at room temperature; assay type: ADME; conditions: read-out: Stabilty
Method in brief: (§2)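 Incubation in simulated gastric fluid (pH 1–2) at room temperature (~23 °C) or 37 °C. Parent compound remaining quantified by HPLC at 220 and 254 nm, with peak identity confirmed by LC–MS.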

[9] = Stability in simulated gastric fluid assessed as parent compound remaining measured at 37 degC; assay type: ADME; conditions: simulated gi fluid; method in brief: as §2
[10] = biological target: 5-hydroxytryptamine receptor 2A (Homo sapiens, UniProt P28223); assay: Displacement of [125I]+/-DOI from human recombinant 5-HT2A receptor at 10 uM after 60 mins by scintillation counting analysis relative to control; conditions: recombinant human 5-HT2A receptor, probe [125I]+/-DOI
5-hydroxytryptamine receptor 2A, sequence (P28223 whole entry): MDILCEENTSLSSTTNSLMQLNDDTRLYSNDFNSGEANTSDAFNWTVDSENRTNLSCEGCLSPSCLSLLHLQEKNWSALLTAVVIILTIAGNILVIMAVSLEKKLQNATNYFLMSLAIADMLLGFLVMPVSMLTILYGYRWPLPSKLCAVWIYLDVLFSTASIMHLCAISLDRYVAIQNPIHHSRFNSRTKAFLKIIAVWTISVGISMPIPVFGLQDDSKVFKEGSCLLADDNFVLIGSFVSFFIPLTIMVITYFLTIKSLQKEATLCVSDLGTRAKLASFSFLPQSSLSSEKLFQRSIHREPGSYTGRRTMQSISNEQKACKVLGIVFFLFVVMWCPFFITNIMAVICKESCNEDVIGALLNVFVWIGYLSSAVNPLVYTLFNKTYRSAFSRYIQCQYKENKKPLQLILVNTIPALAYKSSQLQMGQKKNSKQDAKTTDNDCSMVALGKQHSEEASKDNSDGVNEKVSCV

[11] = biological target: Sodium-dependent noradrenaline transporter (Homo sapiens, UniProt P23975); assay: Displacement of [3H]nisoxetine from recombinant human norepinephrine transporter at 10 uM incubated for 120 mins by radiometric scintillation analysis relative to control; assay type: ADME; conditions: probe [3H]nisoxetine
Sodium-dependent noradrenaline transporter, sequence (P23975 whole entry): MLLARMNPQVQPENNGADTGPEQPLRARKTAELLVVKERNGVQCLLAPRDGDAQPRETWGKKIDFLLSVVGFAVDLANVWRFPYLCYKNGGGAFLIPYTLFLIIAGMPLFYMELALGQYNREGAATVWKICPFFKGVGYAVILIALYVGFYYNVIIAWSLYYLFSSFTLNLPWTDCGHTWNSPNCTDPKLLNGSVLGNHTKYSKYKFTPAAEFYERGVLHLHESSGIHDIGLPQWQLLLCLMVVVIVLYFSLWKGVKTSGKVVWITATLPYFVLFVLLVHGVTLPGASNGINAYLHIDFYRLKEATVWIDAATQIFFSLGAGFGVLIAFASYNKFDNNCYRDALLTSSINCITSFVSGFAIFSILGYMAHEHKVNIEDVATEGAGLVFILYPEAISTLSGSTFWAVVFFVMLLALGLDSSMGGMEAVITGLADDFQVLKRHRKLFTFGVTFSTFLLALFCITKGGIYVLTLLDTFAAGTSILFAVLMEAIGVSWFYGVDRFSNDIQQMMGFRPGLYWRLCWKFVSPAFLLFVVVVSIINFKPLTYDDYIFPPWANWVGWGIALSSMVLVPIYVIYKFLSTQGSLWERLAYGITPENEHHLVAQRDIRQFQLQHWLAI

[12] = Growth inhibition of human TOV112D cells harbouring p53 R175H mutant incubated for 3 days combination with 5 Gy radiation by MTS assay; assay type: functional, cell-based; conditions: TOV-112D, 72 h; method in brief: as §1
Mu-type opioid receptor = Mu-type opioid receptor (Homo sapiens, UniProt P35372); assay: Displacement of [3H]DAMGO from human recombinant mu receptor at 10 uM after 120 mins by scintillation counting analysis relative to control; conditions: probe [3H]DAMGO
Mu-type opioid receptor, sequence (P35372 whole entry): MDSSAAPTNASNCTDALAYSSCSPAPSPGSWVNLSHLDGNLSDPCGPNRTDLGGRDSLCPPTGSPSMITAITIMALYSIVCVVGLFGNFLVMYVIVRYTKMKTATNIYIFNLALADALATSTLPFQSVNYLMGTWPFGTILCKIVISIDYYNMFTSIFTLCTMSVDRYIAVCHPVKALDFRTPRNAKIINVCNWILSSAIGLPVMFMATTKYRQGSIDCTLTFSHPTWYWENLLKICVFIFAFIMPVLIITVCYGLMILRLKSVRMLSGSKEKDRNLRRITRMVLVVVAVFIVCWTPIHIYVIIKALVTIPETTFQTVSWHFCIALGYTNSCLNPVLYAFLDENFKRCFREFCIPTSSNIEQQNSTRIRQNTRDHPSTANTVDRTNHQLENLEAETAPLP

Sodium channel site 2 = assay: Displacement of [3H]batrachotoxinin from rat Sodium channel site 2 at 10 uM incubated for 60 mins by radiometric scintillation analysis relative to control; conditions: rat sodium channel site 2, probe [3H]batrachotoxinin
[13] = Stability in simulated gastric fluid assessed as parent compound remaining measured after 7 hrs at room temperature; assay type: ADME; conditions: read-out: Stabilty; method in brief: as §2
[14] = Apparent permeability in human Caco-2 cells at 5 uM measured up to 90 mins by LC-MS/MS analysis; assay type: ADME, cell-based
[15] = Toxicity in mouse assessed as maximum tolerated dose; conditions: in vivo
Method in brief: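 Acute single-dose test in NCr nu/nu nude mice aged 8–12 weeks, 5 mice per dose. One intraperitoneal injection was given, then health, behaviour and body weight were monitored.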

TOV112D [16] = assay: Anticancer activity against human TOV112D cells harbouring p53 R175H mutant xenografted NCr nu/nu mouse assessed as tumor growth inhibition at 5.73 mg/kg, ip relative to control; assay type: functional; conditions: read-out: TGI
Method in brief: (§3)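 Tumors (five per group) were grown to 50 mm³, then the compound was given ip daily. Dimensions were measured every other day, with volume = L × W² × π/6. Significance was tested by Student's t test.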

[17] = Binding affinity to Zn(II)+ incubated for 60 mins using RhodZin-3 by fuorescence assay
NCI-H1299 [18] = assay: Cytotoxicity against p53-null human H1299 cells; assay type: functional, cell-based
Method in brief: (§4)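 5000 cells/well seeded; serial compound dilutions added next day at about 50% confluence. Growth read by MTS or Calcein AM after 3 days. Three independent experiments, each in triplicate; significance by Student's t test.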

[19] = Toxicity in NCr nu/nu mouse assessed as change in body weight loss up to 30 mg/kg, ip; assay type: organism-based; conditions: in vivo
Method in brief: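 NCr nu/nu mice, 8–12 weeks old, 5 per dose, given a single intraperitoneal injection for acute maximum tolerated dose testing. Health, behavior and body weight monitored afterward.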

NCI-H460 = assay: Cytotoxicity against human NCI-H460 cells harbouring p53 wild type; assay type: functional, cell-based; method in brief: as §4
MDA-MB-468 = assay: Anticancer activity against human MDA-MB-468 cells harbouring p53 R273H mutant xenografted NCr nu/nu mouse assessed as tumor growth inhibition at 5.73 mg/kg, ip relative to control; assay type: functional, organism-based
Method in brief: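 MDA-MB-468 xenografts (6 × 10⁶ cells/site) in NCr nu/nu nude mice, five tumors per group, grown to 50 mm³, then dosed ip daily. Tumor length and width measured every other day; volume = L × W² × π/6. Growth versus control compared by Student's t test.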

TOV112D [20] = assay: Anticancer activity against human TOV112D cells harbouring p53 R175H mutant xenografted NCr nu/nu mouse assessed as tumor growth inhibition at 5 mg/kg, ip relative to control; assay type: functional; conditions: read-out: TGI; method in brief: as §3

Compound | Activity [1] | EC50 (TOV112D [2]) | Kd [3] | Ratio (NCI-H1299 [5]) | inhibition at 10 µM (hERG (KCNH2)) | inhibition at 1 h, 10 µM [10] | inhibition at 2 h, 10 µM [11] | further results
C/C(=N\NC(=O)N1CCC1)c1ccccn1 | inactive | > 10000 nM | – | – | – | – | – | –
C/C(=N\Nc1nc2ccccc2n1CCN(C)C)c1ccccn1 | Active | 42 nM | 61 nM | 1.6 | – | – | – | Ratio EC50 [4]: 5.2
C/C(=N\Nc1nc2ccccc2n1CCN1CCC(F)(F)C1)c1ccccn1 | Active | 151 nM | 26 nM | – | 101% | 92% | -1% | EC50 [6]: 120 nM; Kd [7]: 0.001 pM; remaining at 6 h [8]: > 92%; Stabilty [9]: > 82%; EC50 [12]: 180 nM
C/C(=N\Nc1nc2ccccc2s1)c1cc(OCCN(C)C)ccn1 | Active | – | 55 nM | 2.5 | 95% | 76% | 82% | inhibition at 2 h, 10 µM (Mu-type opioid receptor): 48%; inhibition at 1 h, 10 µM (Sodium channel site 2): 36%
C/C(=N\NC(=S)N1CCC1)c1cc(N(C)C)ccn1 | inactive | 8 nM | – | – | – | – | – | –
C/C(=N\NC(=S)N1CCC1)c1ccccn1 | Active | – | – | – | – | – | – | remaining at 7 h [13]: 22%; Papp at […], 5 µM [14]: 4.4 ×10⁻⁶ cm/s; MTD [15]: 5 mg/kg; inhibition in vivo at 5.73 mg/kg (TOV112D [16]): 63%
C/C(=N\Nc1nc2ccccc2n1CCN1CCCC1)c1ccccn1 | Active | – | 22 nM | – | 88% | 96% | 101% | inhibition at 1 h, 10 µM (Sodium channel site 2): 101%; inhibition in vivo at 5.73 mg/kg (TOV112D [16]): 47%
C/C(=N\NC(=S)N1CCC1)c1ncccc1C | inactive | – | – | – | – | – | – | –
COCCOc1ccc2nc(N/N=C(\C)c3ccccn3)sc2c1 | Active | – | 81 nM | 2.4 | – | – | – | Kd ([17]; read-out: Kd): 386 nM
C/C(=N\Nc1nc2ccccc2s1)c1ccccn1 | Active | 55 nM | – | – | 19% | 96% | 101% | Activity (NCI-H1299 [18]): inactive; Activity [19]: Non-Toxic; Activity (NCI-H460): inactive; inhibition at 2 h, 10 µM (Mu-type opioid receptor): 13%; inhibition at 1 h, 10 µM (Sodium channel site 2): 101%; TGI (MDA-MB-468): inactive; inhibition in vivo at 5 mg/kg (TOV112D [20]): 72%
C/C(=N\NC(=S)N1CCC1)c1ccccc1 | inactive | – | – | 0.9 | – | – | – | Kd [17]: Not Active
CC(C)(C)/C(=N\NC(=S)N1CCC1)c1ccccn1 | inactive | – | – | 0.7 | – | – | – | Kd [17]: Not Active
O=C(O)CN(CC(=O)O)CC(=O)O [NITRILOTRIACETIC ACID] | – | – | – | – | – | – | – | Kd ([17]; read-out: Kd): 17 nM
C/C(=N\Nc1nc2ccccc2s1)c1cc(OCCO)ccn1 | inactive | – | 22 nM | 2.8 | – | – | – | –
C/C(=N\Nc1nc2ccccc2n1C)c1ccccn1 | Active | 4 nM | – | – | 86% | 46% | 61% | inhibition at 2 h, 10 µM (Mu-type opioid receptor): 48%; inhibition at 1 h, 10 µM (Sodium channel site 2): 7%
